This sample holds only a part of the variants without activity.

In the RNAGym collection of RNA variant scans (doi:10.1126/science.aae0568) one finds yeast fitness data, which are given here for 167 variants.

Sequences and labels used below:
B1: tRNA (parent)
chain: GUUCCGUUGGCGUAAUGGUAACGCGUCUCCCUCCUAAGGAGAAGACUGCGGGUUCGAGUCCCGUACGGAACG

The variants in the data set derive from B1. The data set can be described thus: yeast fitness relative to wild type (ratio to wild type); higher = fitter; tRNA-Arg(CCU), competitive growth, 37 C, YPD. An outline of the steps: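 The tRNA-Arg(CCU) gene variants were made by chemical synthesis with a 3% per-site mutation rate at 69 sites and inserted at the native genomic locus of Saccharomyces cerevisiae. After pooling, the strains were competed in YPD at 37°C for 24 hours in six parallel replicates. Gene amplicons from the start population and each end population were read by 100-nucleotide paired-end sequencing, and Darwinian fitness relative to wild type was taken from genotype frequency changes. Genotypes needed ≥ 100 starting reads, and estimates < 0.5 were set to 0.5.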
With G6A A40U, the yeast fitness was 0.823. The value for C5U G18C A40G A43C U54A was 0.72; that for C5U U16C A40G A43G G63C A69G was at most 0.5. Next, C5U U32C G39A C60U C61G: 0.527; C5U G6C G39A A45U C46G: 0.626; G6A A36C A37G G52A: at most 0.5. The value for C5U U7C A40U U59A A65U G68A was 0.649. In the case of C5U U47C, the yeast fitness amounted to 0.96. The value for C5U U32C U35C C49G was at most 0.5; that for C5U C31U G50A C55G was 0.57. Next, C5U U7C U26A: 0.677; C5U U35A A45C: 0.602. Turning to G6A G12A C22A, the yeast fitness was determined as 0.603.

On to C5U C49G, for which the yeast fitness was determined as 0.919. Next, G6A C22G C24U U47A A70C: at most 0.5; G6A A15U A69U A70U: at most 0.5. The value for G6A C11A C49G was at most 0.5; that for C5U G12C A42G C55A C62A was at most 0.5. Next, C5U U8C A20G C30A A57U C61U: at most 0.5.

As for G6A C46G G51A, the yeast fitness worked out at 0.637. The value for C5U C30A U53A C62U was 0.659; that for C5U C34A G50A U59G C62A was at most 0.5.

Consider C5U U28G C61G, for which the yeast fitness was 0.58.

Regarding C5U U28A C34U G41A, the yeast fitness was at most 0.5.

C5U G9A A37C C60U G67A: the yeast fitness is at most 0.5. Next, G6A G9C G44C C66U: at most 0.5; C5U U28A C30G: at most 0.5; C5U U7C C30A A42C: 0.583. For the variant C5U U32C C49U, the yeast fitness amounted to 0.842. The value for C5U C30G C55G was at most 0.5. Next, G6A G18C A37C C60G A65G: at most 0.5; C5U C34G C61U C66U: at most 0.5. The value for G6A A20C C31U C33G was at most 0.5; that for G6A G18C C22G A65C was at most 0.5. As to G6A C27U A57U, the yeast fitness turned out to be 0.544.

Regarding G6A A21U U26G A70C, the yeast fitness stood at 0.569.

Take G6A G23C C49G U53G A57G C61U: the yeast fitness was at most 0.5. Next, G6A G25C G48C: 0.654. For the variant G6A C22U U53G, the yeast fitness is 0.653. For G6A G25A A45U C62A, the yeast fitness is at most 0.5. The value for G6A C62A was 0.873; that for C5U G41C was 0.91. The value for C5U G17A was 0.929; that for G6A G12A A20G C22G U26A G48C A65U was at most 0.5. As for C5U C33G, the yeast fitness amounted to 0.777. Next, C5U C33A: 0.737. Turning to G6A C11A U26A G52A, the yeast fitness was at most 0.5.

Take C5U C31G C33U: the yeast fitness came to 0.522.

In the case of C5U G25A C49U, the yeast fitness was 0.802. The value for G6A A15U G18C G23C A43G C60U was at most 0.5. Next, G6A C34A A40U U59G: at most 0.5; G6A A15G C22A: at most 0.5. Next, C5U U8C A21G A42U G58A: 0.726; C5U G23C C55A: 0.566; G6A C27A A36G A70U: at most 0.5.

Take C5U U19G U53A: the yeast fitness turned out to be 0.529. The value for G6A A14U G52A G63C was at most 0.5; that for G6A A14G G23A C24G G44A was at most 0.5. The value for G6A G9C C24U C30G C31A A43G A65C was at most 0.5. The value for C5U U35G U47A G48A was at most 0.5.

Turning to G6A C30U U35C, the yeast fitness is at most 0.5. Next, C5U G18C G52C: at most 0.5.

For C5U G51C, the yeast fitness was determined as 0.691. The value for G6A C22G C33A A36C A43G C55G was at most 0.5; that for G6A C27U was 0.785; that for G6A C11G C22G C49A G51A was at most 0.5.

For the variant G6A G44A A69C, the yeast fitness was determined as 0.576. As for G6A G44A U59A A69U, the yeast fitness is at most 0.5. For the variant C5U C33U A65G, the yeast fitness turned out to be 0.63. The value for C5U G12C U13A was at most 0.5; that for C5U U13A A15G A20G C22G C46G G51A was at most 0.5. Turning to G6A C29U G50C U53C A57U C61G, the yeast fitness is at most 0.5. With G6A A20C A57C, the yeast fitness is at most 0.5. Consider G6A A14U C22U A37G, for which the yeast fitness is at most 0.5. Next, G6A C11A A14C U19C U32A A42C U54C C61U G68C: at most 0.5; C5U C33U A45G C61U: at most 0.5. The value for G6A C24G C31G C34U was at most 0.5; that for C5U U13G C30U was 0.663. For C5U U7A C62A, the yeast fitness is at most 0.5.

Consider C5U G50C U54C, for which the yeast fitness was at most 0.5. Next, C5U C31A A40G: 0.743. For G6A C29G G38C A40G A45C, the yeast fitness is at most 0.5. The value for C5U C29A C31A U54A was at most 0.5.

Turning to G6A C30G G67C A69G, the yeast fitness is at most 0.5. The value for G6A C29U C31U C33G U35C was at most 0.5; that for G6A C30G C55G was at most 0.5; that for G6A C22G A57C C66A was at most 0.5. The value for G6A A14G A42G was 0.549.

For G6A C24U C66U, the yeast fitness stood at 0.647. Next, G6A C29A C55U: 0.514; C5U C34U C55G: at most 0.5; C5U U16C: 0.972. The value for C5U U16G was 0.809; that for G6A C24U was 0.733. Next, C5U C31G C49U C61G: at most 0.5; C5U G25A A45G G50C A69C: at most 0.5.

Take G6A C11U A21C U28A C62U: the yeast fitness is at most 0.5. The value for C5U G23C U32C A42G U54A was at most 0.5; that for G6A C31U A36G was at most 0.5.

Take G6A G17A G38C: the yeast fitness was 0.708. Next, G6A C61A C62U A65U A69C: at most 0.5. On to C5U C30G U64A, for which the yeast fitness came out at 0.578.

As to G6A C31U C55U, the yeast fitness is 0.571. Next, G6A C62U C66A: 0.548; C5U C34G U64A: at most 0.5; G6A A21C U47A G68A: at most 0.5. C5U U7C U13G A36C C46U: the yeast fitness stood at 0.757.

As for G6A C22G, the yeast fitness is 0.702. Next, G6A C24U C31A A43C G58C U64G: at most 0.5.

In the case of G6A C31G A40U, the yeast fitness came to 0.688. The value for C5U C31A C34U A43G was 0.77. The value for G6A G10C C29U C61A C62U A65U A69C was at most 0.5; that for C5U G18C C22A G51C was 0.562; that for C5U G44A U64G was 0.532.

For the variant C5U U32C, the yeast fitness stood at 0.892.

C5U C33G G56C A69U: the yeast fitness was at most 0.5.

As for G6A A15C G39A A65G, the yeast fitness is at most 0.5.

Regarding C5U U13G C61U, the yeast fitness was found to be 0.726. Next, G6A A20U C62U A65G: at most 0.5; C5U U13A A43C C46G: 0.627; C5U C31A U32C A37C G50C A69C: 0.731. On to C5U C49A C60G, for which the yeast fitness amounted to 0.754. The value for C5U G6A was 0.884. With C5U G18C C49U U54G, the yeast fitness is at most 0.5. Turning to C5U U13C C22G C29A A45U, the yeast fitness is at most 0.5. The value for G6A A45C G58A was 0.519. Next, C5U U26C A40U: at most 0.5; C5U U13G C33A A37C A70G: at most 0.5.

For the variant C5U C46A C55G C66U A69U, the yeast fitness is at most 0.5.

C5U U7C C46U: the yeast fitness stood at 0.728. Next, C5U C30A: 0.889. Regarding C5U U7A U35A A36U A45U C60G, the yeast fitness was at most 0.5.

For the variant C5U U8A G18A A69C, the yeast fitness is at most 0.5. Next, C5U U16A C24U C66G: at most 0.5; G6A G50A C60A G68U: at most 0.5; C5U U16G A20C A21G C30U: at most 0.5. Next, C5U U26C A69C: 0.655. Next, C5U C34A G38C A70C: 0.608; C5U U13G A42U: 0.627; G6A C11A A15G C49G G51C: at most 0.5.

Consider C5U C33A A36C A37C A43G A70U, for which the yeast fitness is at most 0.5. The value for G6A C24A G38A G39C was at most 0.5; that for C5U U16G C34A U53C C60U was at most 0.5.

As to G6A A21G C24G A37U, the yeast fitness is at most 0.5. Next, C5U G18C C22U G50A U54C: at most 0.5; C5U U19A A21G A43C G51C: at most 0.5; C5U C34A A57G: at most 0.5.

On to G6A G9C C11G C34U U59A A69C, for which the yeast fitness was at most 0.5. Next, C5U U7G G9A C31G A36G: at most 0.5; G6A G44A C46A G52A C66U: 0.526. On to G6A A20G C30G U35A G50A A65C, for which the yeast fitness was found to be 0.517. For the variant G6A A37G C60G A70U, the yeast fitness was at most 0.5.

Take G6A G12C U16C A21U G63C G67A: the yeast fitness was at most 0.5. Take C5U G6C A21U U35C G39A: the yeast fitness is at most 0.5. Next, G6A A14U C34A A70G: at most 0.5. Next, G6A C49A G63A: at most 0.5; G6A A20C G39C C60G C61G: at most 0.5; C5U G17C C30A G50A C66G: at most 0.5. Take G6A A15C C27A A43G: the yeast fitness was found to be 0.592.

Take G6A A15U C22A: the yeast fitness was at most 0.5. The value for G6A G48C was 0.884. The value for G6A G25A was 0.859; that for C5U G10C C27G U28C G39C C46G A69U was at most 0.5. Next, G6A G9A C22U C30G: at most 0.5; G6A C11A A43G G58A A65C C66U: at most 0.5; C5U U7C A40C C66U: at most 0.5. Turning to G6A C24U C46U, the yeast fitness worked out at 0.764.
